Each structure is given as a SMILES string. Some results are limits rather than exact numbers.

Five compounds from paper PMC8193639 (Journal of the American Chemical Society, 2021) can be followed below.

The target of experiment [1] is T1, Pin1_72/14-3-3γ complex (Homo sapiens, UniProt P61981). Nature of the experiment: biochemical.
A further experiment deals with T2, 14-3-3/ERα complex (Homo sapiens, UniProt P61981).
T2 sequence (P61981 1-247): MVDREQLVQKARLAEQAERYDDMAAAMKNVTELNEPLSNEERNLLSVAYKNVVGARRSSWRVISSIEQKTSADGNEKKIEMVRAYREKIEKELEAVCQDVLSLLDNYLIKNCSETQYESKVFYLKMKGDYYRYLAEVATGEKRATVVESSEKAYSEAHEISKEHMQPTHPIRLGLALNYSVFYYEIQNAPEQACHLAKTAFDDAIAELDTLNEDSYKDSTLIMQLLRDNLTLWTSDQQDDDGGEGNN
Nature of the experiment: Selectivity panel, FA protein titration. In kind it is binding. To be noted: 100 μM compound; C-terminal phosphorylation motif.

In a further experiment the target is 14-3-3/Pin1_72 complex (Homo sapiens, UniProt P61981). In words: Cooperativity analysis, 2D FA protein titrations. The class given is binding.
A further experiment has as its target T3, 14-3-3γ (Homo sapiens, UniProt P61981).
T3 sequence (P61981 1-247): T2 sequence (P61981 1-247)
Nature of the experiment: Thermal shift assay, 14-3-3γ alone. In kind it is binding. To be noted: compound added to 14-3-3γ alone. Put shortly:
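Thermal shift assay as an orthogonal check of complex stabilization. Read-out is the 14-3-3γ melting temperature with test compound present. Protein is either alone or with acetylated Pin1 peptide added at 5 or 50 equiv.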

A further experiment deals with T4, C-Raf/14-3-3γ (Homo sapiens, UniProt P61981).
T4 sequence (P61981 1-247): T2 sequence (P61981 1-247)
Nature of the experiment: Selectivity panel, FA protein titration. The class given is binding. The note with it: 100 μM fragment; Thr +1.

Another experiment has as its target T5, B-Raf_729/14-3-3γ (Homo sapiens, UniProt P61981).
T5 sequence (P61981 1-247): T2 sequence (P61981 1-247)
Nature of the experiment: Selectivity panel, FA protein titration. The class given is binding. The note with it: 100 μM fragment; Glu +1.

A further experiment deals with T6, TBC1D237/14-3-3γ (Homo sapiens, UniProt P61981).
T6 sequence (P61981 1-247): T2 sequence (P61981 1-247)
In words: Selectivity panel, FA protein titration. The class given is binding. To be noted: 100 μM fragment; Gln +1.

The next experiment has as its target T7, ERRγ_179/14-3-3γ (Homo sapiens, UniProt P61981).
T7 sequence (P61981 1-247): T2 sequence (P61981 1-247)
In words: Selectivity panel, FA protein titration. In kind it is binding. The note with it: 100 μM fragment; Cys +1.

The target of the next experiment is T8, Mypt1_472/14-3-3γ (Homo sapiens, UniProt P61981).
T8 sequence (P61981 1-247): T2 sequence (P61981 1-247)
In words: Selectivity panel, FA protein titration. In kind it is binding. The note with it: 100 μM fragment; Ser +1.

The next experiment deals with AS160/14-3-3γ complex. Nature of the experiment: Selectivity panel, FA protein titration. The class given is binding. The note with it: 100 μM fragment; Phe +1.
The test system of the next experiment is Abl1pT735/14-3-3γ. In words: Selectivity panel, FA protein titration. The class given is binding. To be noted: 100 μM fragment; Leu +1.
In a further experiment the test system is p65pS45/14-3-3γ. In words: Selectivity panel, FA protein titration. In kind it is binding. To be noted: 100 μM fragment; Ile +1.
The test system of the next experiment is CFTRpS753/14-3-3γ. In words: Selectivity panel, FA protein titration. In kind it is binding. The note with it: 100 μM fragment; Val +1.
Experiment [2] deals with T1, Pin1_72/14-3-3γ complex. In words: FA protein titration of 14-3-3γ in presence of 100 μM compound. The class given is binding.

A word on the EC50: it is the concentration needed to bring the measured effect to its halfway point. A lower EC50 goes with a more potent agent. `Cc1cn(-c2ccc(C=O)cc2)cn1` [fragment 4] had an EC50 on Pin1_72/14-3-3γ complex [1] above 1000 µM.
Consider `C=CC(C)(C)OC[C@H]1O[C@H](O[C@@H]2C3=C([C@H](C)COC(C)=O)C[C@H](O)[C@]3(C)/C=C3/[C@@H](COC)CC[C@H]3[C@@H](C)[C@H]2O)[C@H](O)[C@@H](OC(C)=O)[C@@H]1O` [FCA, fusicoccin A, reference compound], for which the “SF / complex stabilization” value at 14-3-3/ERα complex was found to be 160 fold.
In the case of `O=Cc1ccc(-n2ccnc2-c2ccc(F)cc2F)cc1Br` [fragment 28], the “concentration necessary to induce a 2-fold increase in PPI stabilization” value at 14-3-3/Pin1_72 complex came to 1 µM. The “effect on 14-3-3 melting temperature” value at 14-3-3γ was “no significant effect”. In addition, the “SF / complex stabilization” value is “abolishes any stabilizing effect” on C-Raf/14-3-3γ; “no significant stabilization” at B-Raf_729/14-3-3γ; “no significant stabilization” on TBC1D237/14-3-3γ; “no significant stabilization” on ERRγ_179/14-3-3γ; “no significant stabilization” on Mypt1_472/14-3-3γ; “not responsive to fragment stabilization” at 14-3-3/ERα complex. Besides, the “SF / complex stabilization” value was 1.2 to 2.7 fold in the experiment on AS160/14-3-3γ complex, “some stabilizing activity” with Abl1pT735/14-3-3γ, “some stabilizing activity” in the experiment on p65pS45/14-3-3γ and “some stabilizing activity” in the experiment with CFTRpS753/14-3-3γ. In addition, it took 79 ± 3 µM to reach a half-maximal effect at Pin1_72/14-3-3γ complex [1] (EC50).
Take `O=Cc1ccc(-n2ccnc2-c2cc(Br)ccc2F)cc1Br` [fragment 27]: on 14-3-3γ, the “effect on 14-3-3 melting temperature” value is “no significant effect”. Also, the “SF / complex stabilization” value at C-Raf/14-3-3γ was “abolishes any stabilizing effect”; on B-Raf_729/14-3-3γ, “no significant stabilization”; on TBC1D237/14-3-3γ, “no significant stabilization”; on ERRγ_179/14-3-3γ it was “no significant stabilization”; at Mypt1_472/14-3-3γ, “no significant stabilization”; on 14-3-3/ERα complex, “not responsive to fragment stabilization”. The “SF / complex stabilization” value in the experiment with AS160/14-3-3γ complex is reported as 1.2 to 2.7 fold; with Abl1pT735/14-3-3γ, “no significant complex stabilization”; with p65pS45/14-3-3γ, “no significant complex stabilization”. On Pin1_72/14-3-3γ complex [1], the response was half-maximal at 118 ± 7 µM (EC50).
The term Kd denotes a measure of binding affinity in units of concentration. Turning to `O=Cc1ccc(-n2ccnc2-c2ccccc2)cc1Br` [fragment 13], on Pin1_72/14-3-3γ complex [2], the Kd was found to be 2.16 ± 0.123 µM. Also, the “SF (stabilization factor)” value at Pin1_72/14-3-3γ complex [2] (KD,DMSO/KD,compound, internal DMSO control, 100 μM fragment) is on record as 10.8 fold. The “SF / complex stabilization” value at 14-3-3/ERα complex is “not responsive to fragment stabilization”; in the experiment on AS160/14-3-3γ complex, 1.2 to 2.7 fold. In addition, a half-maximal response on Pin1_72/14-3-3γ complex [1] (EC50) required 101 ± 6 µM.
